Laboratory results reported in ChEMBL document CHEMBL1122293, “Synthesis, evaluation of chemical reactivity, and murine antineoplastic activity of 2-hydroxy-5-(3,4-dichlorophenyl)-6,7-bis(hydroxymethyl)-2,3-dihydro-1H- pyrrolizine bis(2-propylcarbamate) and 2-acyloxy derivatives as potential water-soluble prodrugs” (J Med Chem, 1983).
Converted amounts (≈) assume the structure as drawn.

Legend:
P388 [1] = assay: Median survival time of test animals compared to controls at 50 mg/kg (ip) against P388 Lymphocytic Leukemia in mice; type: functional, Mus musculus
In short: (§1)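 P388 leukemia cells were inoculated ip into male CDF1 mice. Treatment began 24 h later, given ip as five daily doses, either as a Klucel (hydroxypropylcellulose) suspension or as an aqueous solution. Acute toxicity was assessed on day 5 and results were read on day 30. The value is median survival of treated versus control mice, as % T/C.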

P388 [2] = assay: Median survival time of test animals compared to controls at 25 mg/kg (ip) against P388 Lymphocytic Leukemia in mice; type: functional, Mus musculus; in short: as §1
P388 [3] = assay: Weight difference at 25 mg/kg (ip)against P388 Lymphocytic Leukemia in mice; type: functional, Mus musculus
In short: (§2)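 Male CDF1 mice given 6×10^6 leukemia cells ip. Five daily ip doses beginning 24 h later, as Klucel suspension or aqueous solution. Acute toxicity on day 5; survival assessed on day 30. Weight difference reported as treated minus control (g).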

P388 [4] = assay: Log of the tumor cell population at the end of treatment at 12.5 mg/kg (ip) against P388 Lymphocytic Leukemia in mice; type: functional, Mus musculus
P388 [5] = assay: Log of the tumor cell population at the end of treatment at 50 mg/kg (ip) against P388 Lymphocytic Leukemia in mice; type: functional, Mus musculus
P388 [6] = assay: Log of the tumor cell population at the end of treatment at 25 mg/kg (ip) against P388 Lymphocytic Leukemia in mice; type: functional, Mus musculus
P388 [7] = assay: Weight difference at 50 mg/kg (ip)against P388 Lymphocytic Leukemia in mice; type: functional, Mus musculus; in short: as §2
[8] = Water solubility of the compound; type: ADME; settings: read-out: S
In short: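 Excess bis(carbamate) (30-60 mg) in 2 mL distilled water, vortexed 10 min, filtered through Teflon wool and diluted. UV absorbance read at 291 nm. Concentration from a linear Beer's law calibration made with a salt standard (r = 0.998).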

P388 [9] = assay: Weight difference at 12.5 mg/kg (ip)against P388 Lymphocytic Leukemia in mice; type: functional, Mus musculus
In short: (§3)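 P388 leukemia cells inoculated ip into male CDF1 mice; ip treatment started 24 h later, five daily doses, as Klucel (hydroxypropylcellulose) suspension or aqueous solution. Acute toxicity on day 5. Day-30 median survival of treated versus control mice expressed as % T/C. Weight difference is treated minus control, in grams.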

P388 [10] = assay: Weight difference at 100 mg/kg (ip)against P388 Lymphocytic Leukemia in mice; type: functional, Mus musculus; in short: as §2
P388 [11] = assay: Median survival time of test animals compared to controls at 100 mg/kg (ip) against P388 Lymphocytic Leukemia in mice; type: functional, Mus musculus; in short: as §1
P388 [12] = assay: Median survival time of test animals compared to controls at 12.5 mg/kg (ip) against P388 Lymphocytic Leukemia in mice; type: functional, Mus musculus; in short: as §3
P388 [13] = assay: Log of the tumor cell population at the end of treatment at 100 mg/kg (ip) against P388 Lymphocytic Leukemia in mice; type: functional, Mus musculus
B16 [14] = assay: No. of cures on day 60 at 5 mg/kg (ip) against B16 melanocarcinoma in mice; type: functional, Mus musculus
In short: (§4)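 Female BDF1 mice given ip 0.5 mL of tumor brei (1.0 g tissue per 10 mL). Nine daily ip doses beginning 24 h later, as Klucel suspensions or a water/Tween-80 suspension. Acute toxicity scored day 5; survival read day 60. Cures counted per 10-animal group at day 60; weight difference reported as treated minus control (g).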

B16 [15] = assay: Median survival time of test animals compared to controls at 80 mg/kg (ip) against B16 melanocarcinoma in mice; type: functional, Mus musculus
In short: (§5)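 Female BDF1 mice received B16 tumor brei ip (0.5 mL of 1.0 g tissue per 10 mL). From 24 h later they got nine daily ip doses, suspended in Klucel or water/Tween-80. Acute toxicity was assessed on day 5 and survival was evaluated on day 60. The value is median survival as % T/C, with 10 mice per group and a positive control run in parallel.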

B16 [16] = assay: No. of cures on day 60 at 10 mg/kg (ip) against B16 melanocarcinoma in mice; type: functional, Mus musculus; in short: as §4
B16 [17] = assay: No. of cures on day 60 at 20 mg/kg (ip) against B16 melanocarcinoma in mice; type: functional, Mus musculus; in short: as §4
B16 [18] = assay: Weight difference at 80 mg/kg (ip) against B16 melanocarcinoma in mice; type: functional, Mus musculus; in short: as §4
B16 [19] = assay: Median survival time of test animals compared to controls at 5 mg/kg (ip) against B16 melanocarcinoma in mice; type: functional, Mus musculus; in short: as §5
B16 [20] = assay: Median survival time of test animals compared to controls at 40 mg/kg (ip) against B16 melanocarcinoma in mice; type: functional, Mus musculus; in short: as §5
B16 [21] = assay: No. of cures on day 60 at 80 mg/kg (ip) against B16 melanocarcinoma in mice; type: functional, Mus musculus; in short: as §4
B16 [22] = assay: Weight difference at 5 mg/kg (ip)against B16 melanocarcinoma in mice; type: functional, Mus musculus; in short: as §4
B16 [23] = assay: Weight difference at 10 mg/kg (ip)against B16 melanocarcinoma in mice; type: functional, Mus musculus; in short: as §4
B16 [24] = assay: Weight difference at 20 mg/kg (ip) against B16 melanocarcinoma in mice; type: functional, Mus musculus; in short: as §4
B16 [25] = assay: Median survival time of test animals compared to controls at 20 mg/kg (ip) against B16 melanocarcinoma in mice; type: functional, Mus musculus; in short: as §5
B16 [26] = assay: Median survival time of test animals compared to controls at 10 mg/kg (ip) against B16 melanocarcinoma in mice; type: functional, Mus musculus; in short: as §5
B16 [27] = assay: No. of cures on day 60 at 40 mg/kg (ip) against B16 melanocarcinoma in mice; type: functional, Mus musculus; in short: as §4
B16 [28] = assay: Weight difference at 40 mg/kg (ip)against B16 melanocarcinoma in mice; type: functional, Mus musculus; in short: as §4
P388 [29] = assay: Median survival time of test animals compared to controls at 6.25 mg/kg (ip) against P388 Lymphocytic Leukemia in mice; type: functional, Mus musculus; in short: as §1
P388 [30] = assay: Weight difference at 6.25 mg/kg (ip)against P388 Lymphocytic Leukemia in mice; type: functional, Mus musculus; in short: as §2
P388 [31] = assay: Log of the tumor cell population at the end of treatment at 6.25 mg/kg (ip) against P388 Lymphocytic Leukemia in mice; type: functional, Mus musculus

| Structure (SMILES) | T/C (P388 [1]) | T/C (P388 [2]) | Weight change (P388 [3]) | Log cell kill (P388 [4]) | Log cell kill (P388 [5]) | Log cell kill (P388 [6]) | Weight change (P388 [7]) | solubility [8] | Weight change (P388 [9]) | Weight change (P388 [10]) | T/C (P388 [11]) | T/C (P388 [12]) | Log cell kill (P388 [13]) | half-life (Half life was determined) | also measured |
| --- | --- | --- | --- | --- | --- | --- | --- | --- | --- | --- | --- | --- | --- | --- | --- |
| CC(C)NC(=O)OCc1c(COC(=O)NC(C)C)c(-c2ccc(Cl)c(Cl)c2)n2c1CC(OC(=O)CCC(=O)O)C2.CN(C)c1ccncc1 (stereo unspecified) | 111% | 107% | -1.2 g | -1.45 | -1.39 | -1.44 | -2.2 g | 30 mM | -1.3 g | -1.8 g | 125% | 106% | -1.08 | 2.55 h |  |
| CC(C)NC(=O)OCc1c(COC(=O)NC(C)C)c(-c2ccc(Cl)c(Cl)c2)n2c1CC(O)C2 (stereo unspecified) | 150% | 145% | -3.8 g | 0.62 | 0.85 | 0.46 | -5.6 g | 0.0402 mM (≈ 20 µg/mL) | -2.7 g | -6.3 g | 166% | 147% | 2.16 | 0.517 h | Cures (B16 [14]): 0; T/C (B16 [15]): 101%; Cures (B16 [16]): 0; Cures (B16 [17]): 0; Weight change (B16 [18]): -2.4 g; T/C (B16 [19]): 129%; T/C (B16 [20]): 223%; Cures (B16 [21]): 0; Weight change (B16 [22]): 0.1 g; Weight change (B16 [23]): 0.2 g; Weight change (B16 [24]): 0 g; T/C (B16 [25]): 196%; T/C (B16 [26]): 143%; Cures (B16 [27]): 4; Weight change (B16 [28]): -0.9 g; T/C (P388 [29]): 140%; Weight change (P388 [30]): -2.1 g; Log cell kill (P388 [31]): 0.08 |
